An excerpt weighted towards active compounds, which were near 2.5% of everything screened.
NPY2 pot ag: NPY-Y2 potentiators or agonists, primary screen, cell-based. 0.45% of 220,000 active. cells expressing NPY-Y2, potentiator/agonist read-out. activation, % at 3.6 µM; in the data active means activation above about 27%;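 further: cells stimulated with NPY near EC25 plus isoproterenol at EC100; 0% = vehicle plus submaximal agonist and 100% = vehicle plus saturating agonist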
Target sequence (P49146 whole entry, looked up): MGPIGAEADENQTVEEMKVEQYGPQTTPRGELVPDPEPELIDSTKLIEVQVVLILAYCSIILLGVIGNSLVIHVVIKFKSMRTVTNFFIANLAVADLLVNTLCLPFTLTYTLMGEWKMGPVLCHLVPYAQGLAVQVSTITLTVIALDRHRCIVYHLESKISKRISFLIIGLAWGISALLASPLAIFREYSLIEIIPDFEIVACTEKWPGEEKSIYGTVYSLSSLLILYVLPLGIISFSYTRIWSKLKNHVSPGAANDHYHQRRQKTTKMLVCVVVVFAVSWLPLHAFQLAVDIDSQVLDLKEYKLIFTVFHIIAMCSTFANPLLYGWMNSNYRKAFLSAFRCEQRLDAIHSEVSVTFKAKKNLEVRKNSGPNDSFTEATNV
NPY-Y2 antag: NPY-Y2 receptor antagonists, primary screen, cell-based | 0.99% of 140,000 active | NPY-Y2 expressing cells, antagonist mode | inhibition, % at 2.7 µM | Neuropeptide Y receptor type 2 (Homo sapiens), P49146; in the data active means inhibition above about 17%;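 further: 0% = vehicle with agonist challenge and 100% = reference antagonist with challenge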
INS promoter inh: inhibitors of insulin promoter-driven GFP, primary screen, imaging, TRM-6 cells, eGFP reporter, cell count; reporter expression induced with tamoxifen; inhibition, % at 2 µM; 0.9% of 130,000 active; AID 1273, 2008;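 active means inhibition above the mean plus 3 SD, with well images judged a real hit on visual review, cut at about 60% in these data, passing the limit was not always enough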
Ins promoter up: insulin promoter activators in MIN6 cells, imaging, high-content screening, mouse beta cells. MIN6 insulin promoter-GFP reporter; stronger effect = higher value. AID 1625, 2009. 0.3% of 190,000 active. z-score at 5 µM;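 active means z-score above 3 at 5 µM with at least 500 cells counted in the well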
NPY-Y1 PAM-ag: NPY-Y1 receptor potentiators or agonists, primary screen, cell-based | NPY-Y1 expressing cells, potentiator/agonist activation | Neuropeptide Y receptor type 1 (Homo sapiens), P25929 | 0.37% of 220,000 active | activation, % at 3.6 µM; in the data active means activation above about 33%, passing the limit was not always enough;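 further: cells stimulated with NPY at EC10 then isoproterenol at EC100; 0% = low agonist plus stimulus and 100% = saturating agonist plus stimulus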
NPY Y1 blocker: NPY-Y1 receptor antagonists, primary screen, cell-based; HEK293-CNG Y1 cells, membrane potential fluorescence; NPY at EC95, then isoproterenol; inhibition, % at 3.6 µM; 1% of 200,000 active; AID 1040, 2008;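 active means inhibition above the campaign mean inhibition of all tested compounds plus 3 SD, cut at about 20% in these data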;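 further: 0% = DMSO wells given NPY plus isoproterenol and 100% = isoproterenol alone without NPY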
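Test system – HEK293 Y1/CNG channel cell line · Also added – NPY agonist 25 nM, then isoproterenol 1 µM plus Ro 20-1724 25 µM · Compound dosing – one concentration, 3.6 µM, in 0.4% DMSO · Schedule – compound incubation 1 h at room temperature, readout 45 min post-stimulation · Technique – fluorescence, membrane potential probe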
Starred values were filed as active, the others as inactive; ? = inconclusive; / = no result given.

SMILES | NPY2 pot ag | NPY-Y2 antag | INS promoter inh | Ins promoter up | NPY-Y1 PAM-ag | NPY Y1 blocker
Fc1ccc(-c2nnn(Cc3nc4ccccc4s3)n2)cc1 | -21 | 11 | -79 | / | -43 | 7
COc1ccc(C2CC23N=C(c2ccccc2)OC3=O)cc1 (configuration not stated) | 1 | 1 | 33 | 0.09 | -6 | 4
CCCc1cc(NCCCCO)n2c(nc3ccccc32)c1C#N | 11 | 2 | 79* | -0.08 | 1 | -1
COc1cccc(-n2nnnc2SCC(=O)NC2CCCC2)c1 | -18 | 4 | 75* | 0.09 | 3 | 5
c1ccc(CNc2nc(CN3CCOCC3)nc3scc(-c4ccccc4)c23)cc1 | -17 | 19* | -77 | -0.31 | -30 | 27*
COc1ccc(CNc2nc(SCC(=O)NCc3ccco3)nc3ccccc23)cc1 | -30 | 50* | -32 | / | -72 | 30*
Cc1ccc(NC(=O)CN(C)CC(=O)Nc2ccccc2Oc2ccccc2)cc1 | -9 | / | / | -0.36 | 0 | 10
CN(C(=O)CSc1ncnc2sc(-c3ccccc3)cc12)C1CCS(=O)(=O)C1 (configuration not stated) | -5 | / | / | / | 2 | -1
Cn1c(-c2ccc(Cl)cc2)cnc1NCc1cc2c(cc1[N+](=O)[O-])OCO2 | 47* | 0 | 27 | -0.72 | 47* | -8
Cc1ccc(CS(=O)(=O)c2ccc(C(=O)N3CCCCC3)cc2[N+](=O)[O-])cc1 | 2 | / | 48 | -0.07 | -8 | 1
COc1ccccc1CNC(=O)CSc1nc2ccccc2c(=O)n1CCCN1CCOCC1 | 13 | / | -35 | -0.4 | 20 | 5
O=c1oc2c(CN3CCCCC3)c(O)ccc2cc1-c1nc2ccccc2[nH]1 | / | / | / | 3.6* | / | /
C[N+]12CCCCC1C(COC(=O)c1ccc3c(c1)OCO3)CCC2 (configuration not stated) | 4 | -1 | 75* | 0.5 | 10 | 5
Cc1noc(C)c1CSc1nc2ccccc2[nH]1 | 9 | 4 | -10 | -0.28 | -3 | 6
COc1cc(OC)cc(C(=O)N2CCN(Cc3ccccc3Br)CC2)c1 | 4 | / | / | -0.43 | -9 | 3
COc1ccc(-c2nnc(CSc3nc4ccccc4c(=O)n3CC(C)C)o2)cc1OC | -37 | 28* | 7 | -0.91 | -30 | 26*
Cc1nn2c(Nc3ccc(F)cc3)c3c(nc2c1-c1ccccc1)CCC3 | 10 | 3 | 87* | -0.14 | -21 | -2
O=C(C1CCCN(CCCc2ccccc2)C1)N1CCCCCC1 (configuration not stated) | -1 | 6 | -16 | 0.17 | 19 | 0
Cc1ccccc1C1=Nn2c(nnc2-c2ccco2)SC1 | -9 | / | / | -0.46 | 5 | /
Cc1nn(Cc2ccc(F)cc2)c(C)c1NC(=O)c1cnn2c1NC(c1cccs1)CC2C(F)(F)F (configuration not stated) | 24 | -4 | -17 | -0.15 | 30 | -6
CCCN(CCC)C1=CC(=[N+]2CCCC2)CC(C)(C)C1 | 16 | 24* | -40 | ? | -21 | 34*
CCCn1c(N2CCN(C(=O)Nc3ccc(Cl)cc3)CC2)nc2ccccc21 | -6 | / | / | -0.75 | -16 | -3
C=CCNC(=O)c1onc(CSc2cccc3ccccc23)c1C(=O)O | -31 | 8 | 24 | 0.01 | -11 | 12
O=S(=O)(c1ccc(Cl)cc1)N1CCN=C1SCc1ccc(Cl)c(Cl)c1 | 0 | 12 | / | -0.45 | -8 | 7
COc1ccc(-c2nnn(CCC(=O)O)n2)cc1 | 13 | 4 | -31 | 0.45 | -11 | 2
O=C(NC1CCCC1)C(c1cccs1)N(CC1CCCO1)C(=O)Cc1cccs1 (configuration not stated) | -14 | 18* | -106 | -0.24 | -14 | 26*
Cc1cccc(C)c1NC(=O)COC(=O)Cc1ccsc1 | 5 | 2 | 67* | / | 10 | 4
COc1ccc(OC)c(C(=O)Cn2c3[n+](c4ccc(C(F)(F)F)cc42)CCCCC3)c1 | 12 | / | 24 | -0.53 | 21 | 5
CC(=O)SC(C)CC(=O)NCc1ccccc1 (configuration not stated) | 54* | -6 | 39 | -0.47 | 119* | -9

Compound activity: PubChem BioAssay, several laboratories
